These results are taken from publication PMC7445463 (Diabetologia, 2020).

Ends that are not written are not given here.

The test system of one series is SD rat islets. The experiment in a line: Perifusion of rat islets, GSIS. Format: cell-based. Particulars: for potentiation of GSIS at low concentrations: 10-100 pM.
The nature of series [1]: EXSCEL post-hoc analysis, eGFR slope and UACR. The class given is in vivo, human.
In series [2] the test system is mouse hypothalamic (mHypoA) and human (SH-SY5Y) neuronal cells. The experiment in a line: Resistin overexposure of neuronal cells. The class given is cell-based. Particulars: for resistin-dependent neuronal inflammation and IR: pharmacological inhibition.
A short description of series [3]: 12 week L-carnitine treatment in type 2 diabetes patients. The class given is in vivo, human. Particulars: after 12 weeks. The procedure, abridged:
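32 patients with type 2 diabetes treated with L-carnitine for 12 weeks, with plasma free carnitine checked for compliance. Two-step hyperinsulinemic-euglycemic clamp (10 then 40 mU/m2/min) with D-[6,6-2H2]-glucose tracer gave hepatic (EGP suppression) and peripheral sensitivity. Vastus lateralis acetylcarnitine by T1-edited long-TE (350 ms) 1H-MRS at rest and after 30 min cycling at 70% Wmax. IHL by 1H-MRS. All measured before and after.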

Series [4] deals with patients with type 2 diabetes. The experiment in a line: Network meta-analysis of antidiabetic medications on blood pressure. Particulars: network meta-analysis. More on the design: species or system human.
The nature of series [5]: 48-week tofogliflozin vs glimepiride trial in T2D with NAFLD. Particulars: after 48 weeks; for AST: baseline 55.4 ± 41.8 / 49.7 ± 46.8; for ALT: baseline 72.2 ± 60.5 / 76.4 ± 77.8; for body weight: baseline 78.7 ± 17.7 / 81.3 ± 19.2; for HbA1c: baseline tofogliflozin 8.0 ± 0.5, glimepiride 8.4 ± 0.9. Format: in vivo, human.
The nature of series [6]: Insulin icodec vs IGlar U100 26-week phase 2 trial. The class given is in vivo, human. The procedure, abridged: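 Randomized, double-blind, double-dummy, treat-to-target phase 2 trial lasting 26 weeks. Participants were insulin-naïve adults with T2D and HbA1c 7.0-9.5% on metformin ± DPP4i, randomized 1:1 (n=247). Starting doses were 70 U once weekly or 10 U once daily, titrated weekly to a pre-breakfast SMBG target of 3.9-6.0 mmol/L. The primary endpoint was HbA1c change from baseline to week 26; FPG and mean weekly dose over the last two weeks were secondary.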

Series [7] in a line: DIO-NASH biopsy-confirmed mouse model. Format: in vivo. The procedure, abridged: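 Male C57BL/6JRj mice fed AMLN diet (40% fat with trans-fat, 20% fructose, 2% cholesterol) for 33 weeks, then liver-biopsied. Only mice with steatosis score ≥2 and fibrosis stage ≥F1 were stratified into groups (n=12-13). Groups received vehicle or test compound at 10 or 30 mg/kg for a further 12 weeks.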

Series [8] is described as follows: 6-day s.c. GIP infusion crossover study, T1D. Format: in vivo, human.
Series [9] relates to obese T2DM and lean subjects. The experiment in a line: GIP infusion, tissue blood flow. Format: in vivo, human.
Series [10] is described as follows: Nasal vs injectable glucagon, insulin-induced hypoglycaemia. The class given is in vivo, human.
Series [11] is described as follows: CDHFD-induced NASH and fibrosis mice. The class given is in vivo, mouse.
The test system of series [12] is isolated diabetic mouse hearts. The experiment in a line: Langendorff-perfused db/db hearts, stable isotope analysis. Particulars: 10 μM Cariporide.
[13] abbreviates: resistin overexposure, neuronal cells.

Take “glucagon-like peptide-1 (HAEGTFTSDVSSYLEGQAAKEFIAWLVKGR; ends and bridges not checked; UniProt P01275 98-127, looked up) [GLP-1]”: the “potentiation of GSIS at low concentrations” value in the series with SD rat islets is recorded as “no such effect”.

Turning to once-weekly exenatide [EQW], the “reduction of UACR vs placebo” value amounted to 28.2% in [1] (baseline UACR>30 mg/g), 22.5% in series [1] (baseline UACR>100 mg) and 34.5% in series [1] (baseline UACR>200 mg). Moreover, the “eGFR slope vs placebo” value in [1] (baseline UACR>100mg/g, 95% CI 0.24-1.34) is reported as “+0.79 mL/min/1.73m2/year”; in series [1] (baseline UACR>200mg/g, 95% CI 0.57-2.06) it was “+1.32 mL/min/1.73m2/year”.

Take `CCOC(=O)C1=CCCC[C@H]1S(=O)(=O)Nc1ccc(F)cc1Cl` [TAK-242]: the “resistin-dependent neuronal inflammation and IR” value in series [2] is “prevents”.

In the case of `C[N+](C)(C)C[C@H](O)CC(=O)[O-]` [carnitine, L-carnitine], the “resting skeletal muscle acetylcarnitine” value in series [3] (before 1.18±0.13) is given as 1.54±0.17 mmol/kgww. Further, in series [3] (before 3.70±0.22), the “post-exercise skeletal muscle acetylcarnitine” value stood at 4.53±0.30 mmol/kgww. Moreover, in series [3] (before 8.1±0.3), the plasma glucose is 7.7 ± 0.3 mmol/L. The “ΔRd (peripheral insulin sensitivity)” value in series [3] (before 10.53±1.85) worked out at 13.83 ± 2.02 µmol/kg/min. Further, in [3] (before 14.7±2.6), the “intrahepatic lipid content (IHL)” value amounted to 12.8±2.2%. Also, the “EGP suppression (hepatic insulin sensitivity)” value in series [3] (before 31.9 ±2.9) is on record as 39.9±3.2%.

On to GIP(3-30), for which the “insulin secretion in response to glucose alone” value with SD rat islets (receptor antagonists) was “not reduced”.

In the case of `CCOc1ccc(Cc2cc([C@@H]3O[C@H](CO)[C@@H](O)[C@H](O)[C@H]3O)ccc2Cl)cc1` [dapagliflozin], the “diastolic blood pressure, mean difference versus placebo” value in [4] is reported as -1.48 mmHg. Under “CON-D and T2DM-D, non-significant”, the “increase in hepatic lipid content (HCL)” value is reported as 20%. Where the note is “T2DM-D, T2DM-P -6±0.02”, the “decrease in hepatic glycogen” value is -10±0.02%. In addition, for the setting “both groups”, the glycogenolysis entry is “no impact”. Moreover, the “EGP higher following administration” value (single dose 10mg) is 25%.

Turning to `CCC1=C(C)CN(C(=O)NCCc2ccc(S(=O)(=O)NC(=O)N[C@H]3CC[C@H](C)CC3)cc2)C1=O` [glimepiride], in series [5], the AST is reported as 52.3 ± 37.6 IU/L, the ALT is 78.9 ± 68.7 IU/L, the body weight was determined as 81.9 ± 21.1 kg and the HbA1c amounted to 7.5 ± 0.6%.

As for `CCCCCCC(=O)CCCCCC/C=C/C[C@@H](O)[C@H](O)[C@@](N)(CO)C(=O)O` [myriocin], the “resistin-dependent neuronal inflammation and IR” value in series [2] was “prevents”.

As to insulin glargine U100 [IGlar U100], the “estimated mean HbA1c at week 26” value in [6] (baseline 8.1 icodec, 8.0 IGlar U100) is recorded as 6.9%. Further, in series [6] (in vivo), the “estimated mean FPG at week 26” value is reported as 7.05 mmol/L and the “estimated mean weekly insulin dose, last two weeks” value is reported as 284 U/week. Moreover, in series [6] (on-treatment period), the “level 2 and 3 hypoglycaemia” value is reported as 46 events per 100 patient years of exposure. Further, in series [6] (week 26), the “estimated mean change in HbA1c from baseline” value is -1.15 %-points.

For the molecule `O=S(=O)(Nc1cc(Cl)c(Oc2cnc3ccccc3c2)c(Cl)c1)c1ccc(Cl)cc1Cl` [CHS-131], in [7] (high dose), the “lower plasma aspartate transaminase” value turned out to be 29% and the lower total cholesterol came to 20%. For the same molecule, the “increase of plasma adiponectin” value in series [7] (high dose 30 mg/kg) is listed as 137%. In addition, the “lower plasma alanine transaminase” value in series [7] (high dose 30 mg/kg, 12 weeks) came to 37%. In [7] (low dose 10 mg/kg), the “increase of plasma adiponectin” value was found to be 114%. In series [7] (trend), the Galectin-3 is listed as -18% and the hydroxyproline was -28%.

Consider `Cc1ccc([C@@H]2O[C@H](CO)[C@@H](O)[C@H](O)[C@H]2O)cc1Cc1ccc(-c2ccc(F)cc2)s1` [canagliflozin], for which the “diastolic blood pressure, mean difference versus placebo” value in series [4] is reported as -1.42 mmHg.

As for `CC[C@H](C)[C@H](NC(=O)[C@H](CO)NC(=O)[C@H](Cc1ccc(O)cc1)NC(=O)[C@H](CC(=O)O)NC(=O)[C@H](CO)NC(=O)[C@@H](NC(=O)[C@H](Cc1ccccc1)NC(=O)[C@@H](NC(=O)CNC(=O)[C@H](CCC(=O)O)NC(=O)[C@H](C)NC(=O)[C@@H](N)Cc1ccc(O)cc1)[C@@H](C)O)[C@@H](C)CC)C(=O)N[C@@H](C)C(=O)N[C@@H](CCSC)C(=O)N[C@@H](CC(=O)O)C(=O)N[C@@H](CCCCN)C(=O)N[C@H](C(=O)N[C@@H](Cc1c[nH]cn1)C(=O)N[C@@H](CCC(N)=O)C(=O)N[C@@H](CCC(N)=O)C(=O)N[C@@H](CC(=O)O)C(=O)N[C@@H](Cc1ccccc1)C(=O)N[C@H](C(=O)N[C@@H](CC(N)=O)C(=O)N[C@@H](Cc1c[nH]c2ccccc12)C(=O)N[C@@H](CC(C)C)C(=O)N[C@@H](CC(C)C)C(=O)N[C@@H](C)C(=O)N[C@@H](CCC(N)=O)C(=O)N[C@@H](CCCCN)C(=O)NCC(=O)N[C@@H](CCCCN)C(=O)N[C@@H](CCCCN)C(=O)N[C@@H](CC(N)=O)C(=O)N[C@@H](CC(=O)O)C(=O)N[C@@H](Cc1c[nH]c2ccccc12)C(=O)N[C@@H](CCCCN)C(=O)N[C@@H](Cc1c[nH]cn1)C(=O)N[C@@H](CC(N)=O)C(=O)N[C@H](C(=O)N[C@H](C(=O)N[C@@H](CCC(N)=O)C(=O)O)[C@@H](C)O)[C@@H](C)CC)C(C)C)[C@@H](C)CC` [GIP], in the series with SD rat islets, the “potentiation of GSIS at low concentrations” value was “potentiated GSIS”. The “increase of daytime time in range (3.9-[…]) vs placebo” value in series [8] (6 pmol/kg/min s.c., 6 days, mean ± SEM) is listed as 160 ± 74 min/day. For the same molecule, the “decrease of 24-hour diastolic blood pressure” value in series [8] (in vivo) worked out at 3.1 ± 1.3 mmHg. Also, the “decrease of 24-hour systolic blood pressure” value in series [8] (in vivo) worked out at 5.8 ± 2.6 mmHg. Moreover, the “SAT blood flow increase from baseline” value in series [9] (GIP infusion, operated subjects) is 143%; in series [9] (GIP-infusion, controls) it was 385%; in series [9] (GIP-infusion, obese), 119%. The “VAT blood flow increase from baseline” value came out at 234% in series [9] (GIP-infusion, control) and 105% in series [9] (GIP-infusion, obese).

glucagon [injectable glucagon]: in series [10] (in vivo), the “geometric least square mean maximal blood glucose (BGMAX)” value is 11.4 mmol/L, the headache is reported as 5.8%, the “mean time to treatment success” value came out at 10.4 min and the nausea amounted to 28.8%. In series [10] (in vivo), this molecule displayed a vomiting of 11.5%. Also, the “patients achieving treatment success” value in series [10] (within 15 minutes, T1D or T2D) was 97.0%.

For the molecule `CCc1ccc(Cc2ccc3c(c2)[C@]2(OC3)O[C@H](CO)[C@@H](O)[C@H](O)[C@H]2O)cc1` [tofogliflozin], the stage score in series [5] (baseline 1.6 ± 1.1) is recorded as 1.1 ± 1.3. This molecule also showed a grade score in [5] (baseline 1.7 ± 0.9) of 0.9 ± 0.8. In series [5], this molecule registered an AST of 27.2 ± 22.4 IU/L, an ALT of 33.1 ± 31.5 IU/L, a body weight of 73.3 ± 18.3 kg and a HbA1c of 6.9 ± 1.2%. In addition, the steatosis score in series [5] (tofogliflozin baseline 2.0 ± 0.7) worked out at 1.2 ± 0.4.

Consider `O=C(O)c1ccnc(N2CC(O)(c3ccc(OCc4c(-c5c(Cl)cccc5Cl)noc4C4CC4)cc3Cl)C2)c1` [CIL, Cilofexor], for which, in series [11] (CDHFD 14 weeks, treatment last 6 weeks), the “hepatic TG vs vehicle” value is 2.6%. Moreover, in series [11] (mouse, in vivo), the “collagen-1α1 gene expression vs vehicle” value is -37.5%, the “hepatic F4/80 gene expression vs vehicle” value is given as -1.6%, the “hepatic IL-1β gene expression vs vehicle” value is on record as -37.5% and the “hepatic TBARS vs vehicle” value is recorded as 11.0%. For the same molecule, the “hepatic hydroxyproline vs vehicle” value in [11] (mouse, in vivo) is reported as -13.7%.

On to `CC(C)c1ccc(C(=O)NC(=N)N)cc1S(C)(=O)=O` [Cariporide], for which the “Empa effects on lactate labeling and G6P” value in series [12] was “mitigated”.

B1: resistin: "circulating factors originated from adipose tissue and immune cells"; "a key mediator linking obesity to IR" (protein, UniProt Q9HD89 19-108, looked up)
Resistin: KTLCSMEEAINERIQEVAGSLIFRAISSIGLECQSVTSRGDLATCPRGFAVTGCTCGSACGSWDVRAETTCHCQCAGMDWTGARCCRVQP
Take B1: in series [2] (setting [13]), the “increased expression of IL6” value turned out to be 89.93% and the “inhibition of insulin-dependent phosphorylation of Akt” value is reported as 40.6%.
